Activity and IC50 data for two molecules are collected here from ChEMBL document CHEMBL1139486, “Novel benzopyridothiadiazepines as potential active antitumor agents” (J Med Chem, 2005).

Broadly, the IC50 is the midpoint of a concentration-inhibition curve.

Test [1] deals with L1210. Put plainly: Cell cycle perturbations in mouse L1210 cells assessed as accumulation in G1 phase after 21 hrs at 0.2 uM relative to control. It is filed as functional.
A further test addresses Tubulin. The experiment in a line: Inhibition of tubulin polymerization. It is filed as protein-complex assay, Homo sapiens.
Test [2] concerns L1210. Put plainly: Cell cycle perturbations in mouse L1210 cells assessed as accumulation in 8N phase after 21 hrs at 0.2 uM relative to control. It is filed as functional.
Test [3] relates to L1210. Put plainly: Cell cycle perturbations in mouse L1210 cells assessed as accumulation in G2+M phase after 21 hrs at 0.2 uM relative to control. The class given is functional.
For test [4], the system named is L1210. Put plainly: Antiproliferative activity against mouse L1210 cells after 48 hrs relative control. The class given is functional, cell-based. As to conditions: L1210, 48 h. In outline:
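L1210 cells grown in RPMI 1640 with 10% fetal calf serum, 2 mM L-glutamine, penicillin/streptomycin and 10 mM HEPES (pH 7.4). Cells were exposed 48 h to graded drug concentrations, then MTT was added for 4 h at 37 °C. Formazan was dissolved in DMSO and OD read at 540 nm. IC50 came from linear regression on the linear part of the dose-response curve, in triplicate.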

In another test the test system is DU-145. The experiment in a line: Antiproliferative activity against DU145 cells. It is filed as functional, Homo sapiens.
The subject of test [5] is L1210. Put plainly: Cell cycle perturbations in mouse L1210 cells assessed as accumulation in S phase after 21 hrs at 0.2 uM relative to control. It is filed as functional.
Test [6] deals with L1210. Put plainly: Cell cycle perturbations in mouse L1210 cells assessed as accumulation in 8N phase after 21 hrs at 0.5 uM relative to control. The class given is functional.
Test [7] relates to L1210. The experiment in a line: Cell cycle perturbations in mouse L1210 cells assessed as accumulation in G2+M phase after 21 hrs at 0.5 uM relative to control. The class given is functional.
The subject of test [8] is L1210. The experiment in a line: Cell cycle perturbations in mouse L1210 cells assessed as accumulation in G1 phase after 21 hrs at 0.5 uM relative to control. The class given is functional.
In test [9] the test system is L1210. Put plainly: Cell cycle perturbations in mouse L1210 cells assessed as accumulation in S phase after 21 hrs at 0.5 uM relative to control. The class given is functional.

For `COc1ccc(CCN2C=CC=C3C2=Nc2ccccc2N(C)S3(=O)=O)cc1`, the Activity stood at 5% in the test on L1210 [1]; 70% in the test with L1210 [2]; 17% with L1210 [3]; 0.14 µM in the test on DU-145; 8% in the test on L1210 [5]. Besides, the IC50 amounted to 2400 nM on Tubulin and 110 nM in the test on L1210 [4].

Regarding `COc1ccc(CCN2C=CC=C3C2=Nc2ccc(Cl)cc2N(C)S3(=O)=O)cc1`, the Activity with L1210 [6] is 70%; with L1210 [7] it was 21%; in the test with L1210 [8], 3%; in the test on L1210 [9], 6%. Besides, the half-maximal inhibitory concentration (IC50) in the test on L1210 [4] was found to be 230 nM.
